Assay results collected from several papers.
Protocols differ between the studies behind these lines.
Target: Serine/threonine-protein kinase 17A (STK17A, Homo sapiens, UniProt Q9UEE5)

Compound	test	setting	endpoint	result
Cc1nn(CC(F)(F)F)cc1Nc1nccc(NCc2ccc(S(N)(=O)=O)cc2)n1	enzyme activity, inhibitor, radiometric	1 µM	remaining activity	103%
Cc1ccc(Nc2nccc(N(C)c3ccc4c(C)n(C)nc4c3)n2)cc1S(N)(=O)=O	cell-free assay	0.3 µM	inhibition	-6%
C#Cc1cccc(Nc2ncnc3cc(OCCOC)c(OCCOC)cc23)c1	cell-free assay	0.5 µM	remaining signal	99.7%
CNC(=O)c1cc(Oc2ccc(NC(=O)Nc3ccc(Cl)c(C(F)(F)F)c3)cc2)ccn1	cell-free assay	10 µM	inhibition	31%
CS(=O)(=O)N1CCCC(NC(=O)[C@H](CCC2CCCCC2)NC(=O)c2ccc(CNc3ncnc4c3nnn4-c3ccccc3)cc2)C1 (some centres unmarked)	cell-free assay, competition with immobilised ligand	0.1 µM	remaining binding	100%
O=C(NCCCNc1nc(Nc2cccc(NC(=O)N3CCCC3)c2)ncc1I)c1cccs1	enzyme activity, inhibitor, radiometric	1 µM	remaining activity	2%
CN1CC(Oc2cnc(C#N)cc2-c2ccn3nc(NC(=O)C4CC4)cc3c2)C1	enzyme activity, inhibitor	1 µM	inhibition	10%
Oc1cccc(-c2nc(N3CCOCC3)c3oc4ncccc4c3n2)c1	cell-free assay	0.5 µM	remaining signal	93.8%
O=C(NCCCNc1ccnc(Nc2cccc(NC(=O)N3CCCC3)c2)n1)C1CCC1	enzyme activity, inhibitor, radiometric	1 µM	remaining activity	18%
COc1cc2ncnc(Nc3ccc(F)c(Cl)c3)c2cc1OCCCN1CCOCC1	cell-free assay	0.5 µM	remaining signal	96%
C=CC(=O)Nc1cc(Nc2nccc(Nc3cc(Cl)c(F)cc3C(C)(C)O)n2)c(OC)cc1N1CC[C@@H](N(C)C)C1	enzyme activity, inhibitor	1 µM	inhibition	1%
Cc1nn(CC(F)(F)F)cc1Nc1ncc(C2CC2)c(NCCCNC(=O)C2CCC2)n1	enzyme activity, inhibitor, radiometric	1 µM	remaining activity	25%
C[C@@H](c1cccc(C#N)c1)n1cc(Cl)cc(C(N)=O)c1=N	cell-free assay, competition with immobilised ligand	1 µM	remaining binding	89%
c1cc(CN2CCOCC2)cc(Nc2ncc(C3CC3)c(NCCc3c[nH]cn3)n2)c1	enzyme activity, inhibitor, radiometric	1 µM	remaining activity	50%
O=C(N[C@H]1CCCCC/C=C\C2C[C@@]2(C(=O)O)NC(=O)[C@@H]2C[C@@H](Oc3ccncc3)CN2C1=O)OC1CCCC1 (some centres unmarked)	binding, competition with immobilised ligand	1 µM	remaining binding	100%
Brc1cnc(Nc2cccc(CN3CCOCC3)c2)nc1NCCc1c[nH]cn1	enzyme activity, inhibitor, radiometric	1 µM	remaining activity	8%
N#CC1(c2ccccn2)CCN(Cc2cc(C(=O)N3CCCC3)c(=O)n3ccccc23)CC1	cell-free assay, competition with immobilised ligand	1 µM	remaining binding	96%
Cc1ccc(NC(=O)c2ccc(C)c(C(F)(F)F)c2)cc1C#Cc1nn(C2CCC(O)CC2)c2ncnc(N)c12 (centres unmarked)	cell-free assay	10 µM	remaining signal	140%
CC(=O)c1c(NS(C)(=O)=O)c2cc(-c3ccc(Cl)cc3)c(-c3ccc(Cl)cc3Cl)nc2n(C)c1=O	cell-free assay, competition with immobilised ligand	1 µM	remaining binding	88%
CC(C)c1ccc(NC(=O)c2cccs2)c(-c2nc3ccccc3[nH]c2=O)c1	enzyme activity, inhibitor	1 µM	activity vs control	91%
O=C(O)[C@H]1[C@H](Cn2nnc3ccccc3c2=O)CC[C@@H]1C(=O)c1ccc(OCCC2CCOCC2)cc1	cell-free assay, competition with immobilised ligand	1 µM	remaining binding	97%
NS(=O)(=O)c1ccc(CNc2nc(Nc3cccc(NC(=O)N4CCCC4)c3)ncc2C2CC2)cc1	enzyme activity, inhibitor, radiometric	1 µM	remaining activity	79%
O=C(Nc1ccc(Oc2ccc(F)cc2)cc1)N1CCc2ncccc2[C@H]1c1ccc(F)cc1	cell-free assay, competition with immobilised ligand	1 µM	remaining binding	86%
CCN(CC)CCNC(=O)c1c(C)[nH]c(/C=C2\C(=O)Nc3ccc(F)cc32)c1C	cell-free assay	0.5 µM	remaining signal	26.7%
O=C(Nc1cccc(Nc2ncc(Br)c(NCCc3cnc[nH]3)n2)c1)N1CCCC1	enzyme activity, inhibitor, radiometric	1 µM	remaining activity	6%
CC(=O)C1=C(C)N(c2cccc(C(F)(F)F)c2)C(=O)N[C@@H]1c1ccc(C#N)nc1	cell-free assay, competition with immobilised ligand	1 µM	remaining binding	93.7%
